This is an account of results in ChEMBL document CHEMBL3244375, “Hypolipidemic arylthioalkanoic acids” (J Med Chem, 1977).

For data set [1], the system named is Rattus norvegicus. The data set is described as follows: Hypolipidemic activity in Sprague-Dawley rat assessed as reduction in serum cholesterol level at 0.25 % compound administered in diet for 14 days relative to control. It is filed as functional. The arrangement: scale not given: the % may be the effect or the level left. The essentials:
(§1)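 Test compound mixed into feed, given ad libitum to rats for 14 days; controls received feed alone. Rats then weighed and killed by decapitation; blood collected and serum cholesterol and triglycerides measured by previously described methods. Data reported as mg% serum with SD per group, % change versus control; significance by Student's t test. Dose-response groups of eight rats.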

Data set [2] concerns Rattus norvegicus. As to the kind of experiment: Hypolipidemic activity in Sprague-Dawley rat assessed as reduction in serum triglyceride level at 0.25 % compound administered in diet for 14 days relative to control. In kind it is functional. The arrangement: scale not given: the % may be the effect or the level left. A digest of the protocol: as §1
The test system of data set [3] is Rattus norvegicus. As to the kind of experiment: Toxicity in Sprague-Dawley rat assessed as increase in liver weight at 0.25 % compound administered in diet for 14 days relative to control. It is filed as organism-based. The note with it: in vivo, po, 336 h. The essentials:
(§2)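 Rats fed compound-containing diet ad libitum for 14 days alongside feed-only controls, eight rats per group in the dose-response study. At sacrifice by decapitation, liver removed and weighed. Change from controls scored semi-quantitatively, each + or − sign representing about a 10% change.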

The subject of data set [4] is Rattus norvegicus. The data set is described as follows: Hypolipidemic activity in Sprague-Dawley rat assessed as reduction in serum cholesterol level at 0.125 % compound administered in diet for 14 days relative to control. In kind it is functional. The arrangement: scale not given: the % may be the effect or the level left. The essentials: as §1
Data set [5] has as its system Rattus norvegicus. The data set is described as follows: Toxicity in Sprague-Dawley rat assessed as increase in liver weight at 0.125 % compound administered in diet for 14 days relative to control. In kind it is organism-based. The note with it: in vivo, po, 336 h. A digest of the protocol: as §2
In data set [6] the test system is Rattus norvegicus. The data set is described as follows: Hypolipidemic activity in Sprague-Dawley rat assessed as reduction in serum triglyceride level at 0.125 % compound administered in diet for 14 days relative to control. In kind it is functional. The arrangement: scale not given: the % may be the effect or the level left. A digest of the protocol:
as §1

Data set [7] can be described thus: Retardation factor of the compound by thin layer chromatography. It is filed as physicochemical.
Data set [8] relates to Rattus norvegicus. As to the kind of experiment: Toxicity in Sprague-Dawley rat assessed as mortality at 0.125 % compound administered in diet for 14 days relative to control. Particulars: in vivo, po, 336 h. In kind it is organism-based. The essentials:
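Compound mixed into rat feed and given ad libitum for 14 days; control groups received feed alone. At the end of the period, animals were weighed and killed by decapitation, blood was collected, and the liver was removed and weighed.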

For data set [9], the system named is Rattus norvegicus. As to the kind of experiment: Hypolipidemic activity in Sprague-Dawley rat assessed as reduction in serum triglyceride level at 0.03 % compound administered in diet for 14 days relative to control. In kind it is functional. The arrangement: scale not given: the % may be the effect or the level left. A digest of the protocol:
as §1

Data set [10] in a line: Toxicity in mouse. It is filed as organism-based. The note with it: in vivo.
Data set [11] deals with Rattus norvegicus. The data set is described as follows: Hypolipidemic activity in Sprague-Dawley rat assessed as reduction in serum cholesterol level at 0.03 % compound administered in diet for 14 days relative to control. In kind it is functional. The arrangement: scale not given: the % may be the effect or the level left. The essentials:
as §1

In data set [12] the test system is Rattus norvegicus. The data set is described as follows: Hypolipidemic activity in Sprague-Dawley rat assessed as reduction in serum triglyceride level at 0.06 % compound administered in diet for 14 days relative to control. In kind it is functional. The arrangement: scale not given: the % may be the effect or the level left. A digest of the protocol: as §1
Data set [13] deals with Rattus norvegicus. As to the kind of experiment: Hypolipidemic activity in Sprague-Dawley rat assessed as reduction in serum cholesterol level at 0.06 % compound administered in diet for 14 days relative to control. In kind it is functional. The arrangement: scale not given: the % may be the effect or the level left. A digest of the protocol: as §1
Data set [14] in a line: Toxicity in rat. In kind it is organism-based. Particulars: in vivo.

For the compound `CC(C)(C)c1cc(SCC(=O)O)cc(C(C)(C)C)c1O`, the Activity in data set [1] is listed as -16%.
For the compound `CC(Sc1cc(C(C)(C)C)c(O)c(C(C)(C)C)c1)C(=O)O` (configuration not stated), the Activity is -78% in data set [2], 30% in data set [3] and -32% in data set [1].
For `CCC(Sc1cc(C(C)(C)C)c(O)c(C(C)(C)C)c1)C(=O)O` (configuration not stated), the Activity is reported as -74% in data set [2], 40% in data set [3] and -37% in data set [1].
For `CCCC(Sc1cc(C(C)(C)C)c(O)c(C(C)(C)C)c1)C(=O)O` (configuration not stated), the Activity in data set [4] was -3%; in data set [5], 30%; in [6], -72%.
For `CCCCCC(Sc1cc(C(C)(C)C)c(O)c(C(C)(C)C)c1)C(=O)O` (configuration not stated), the Activity in [2] is -53%; in data set [3] it was 10%; in [1] it was -24%.
Take `CC(C)(Sc1cc(C(C)(C)C)c(O)c(C(C)(C)C)c1)C(=O)O`: the Activity in [2] is -66%; in data set [3] it was 40%; in data set [1], -21%.
The matching figures for `CCC(C)(Sc1cc(C(C)(C)C)c(O)c(C(C)(C)C)c1)C(=O)O` (configuration not stated): -80%, 40% and -32%.
In the case of `CCCC(C)(Sc1cc(C(C)(C)C)c(O)c(C(C)(C)C)c1)C(=O)O` (configuration not stated), the values for the Activity in data set [4], in data set [5] and in [6] were 12%, 30% and -55%, respectively.
Consider `CCCCC(C)(Sc1cc(C(C)(C)C)c(O)c(C(C)(C)C)c1)C(=O)O` (configuration not stated), for which the Activity in data set [4] was 8%; in [5] it was 20%; in data set [6] it was -66%.
As to `CCCCCC(C)(Sc1cc(C(C)(C)C)c(O)c(C(C)(C)C)c1)C(=O)O` (configuration not stated), the Activity in data set [4] is on record as -10%; in data set [5], 10%; in [6], -60%.
As for `CCCCCCC(C)(Sc1cc(C(C)(C)C)c(O)c(C(C)(C)C)c1)C(=O)O` (configuration not stated), the Activity in data set [4] is 17%; in [5], 10%; in [6], -73%.
In the case of `CCOC(=O)C(CC)Sc1cc(C(C)(C)C)c(O)c(C(C)(C)C)c1` (configuration not stated), the Activity in [4] is 13%; in data set [2], -55%; in data set [3] it was 10%; in [6] it was -43%; in data set [1] it was -5%.
In the case of `CCCC(Sc1cc(C(C)(C)C)c(O)c(C(C)(C)C)c1)C(=O)OCC` (configuration not stated), the figures for the Activity in [2], in data set [3] and in [1] were -54%, 0% and 0%, respectively.
For the compound `CCOC(=O)C(C)(C)Sc1cc(C(C)(C)C)c(O)c(C(C)(C)C)c1`, the Activity is -60% in data set [2], 20% in data set [3] and -23% in data set [1].
For `CCCCC(Sc1ccccc1)C(=O)O` (configuration not stated), the Activity in data set [4] is recorded as -16%; in data set [5] it was 0%; in data set [6], -37%. Further, the deltaRm in data set [7] came out at 0.
Regarding `CCCCC(Sc1ccc(Cl)cc1)C(=O)O` (configuration not stated), the results for the Activity in data set [4], in [5] and in data set [6] were -16%, 0% and -41%, respectively. For the same compound, in [7], the deltaRm stood at 0.25.
For `CCCCC(Sc1ccc(C)cc1)C(=O)O` (configuration not stated), the Activity in data set [4] is -11%; in data set [5], 0%; in data set [6], -23%. The deltaRm in data set [7] amounted to 0.23.
The matching figures for `CCCCC(Sc1ccc(OC)cc1)C(=O)O` (configuration not stated): -12%, 0%, -45% and 0.08.
In the case of `CCCCC(Sc1ccc(Br)c(C)c1)C(=O)O` (configuration not stated), the Activity in data set [4] is -17%; in [5] it was 20%; in data set [6], -49%. Moreover, the deltaRm in data set [7] is 0.51.
`CCCCC(Sc1cc(C(C)(C)C)cc(C(C)(C)C)c1)C(=O)O` (configuration not stated): the Activity was -23% in data set [4]; -41% in data set [2]; 20% in [5]; -58% in data set [6]; -20% in [1]. This compound yielded a deltaRm in data set [7] of 1.18.
As to `CCCCC(Sc1cc(C2CCCC2)c(O)c(C2CCCC2)c1)C(=O)O` (configuration not stated), the Activity is reported as -11% in [4], “Non-toxic” in data set [5] and -16% in data set [6]. For the same compound, in [7], the deltaRm stood at 0.94.
On to `CCCCC(Sc1cc(C2CCCCC2)c(O)c(C2CCCCC2)c1)C(=O)O` (configuration not stated), for which the Activity is listed as -3% in [4], “Non-toxic” in data set [5] and 5% in data set [6]. The compound also displayed a deltaRm in data set [7] of 1.1.
On to `CC(C)(Sc1cc(C(C)(C)C)cc(C(C)(C)C)c1)C(=O)O`, for which the Activity is -31% in data set [4], 30% in data set [5] and -63% in data set [6].
The matching figures for `CCCC(C)(Sc1cc(C(C)(C)C)cc(C(C)(C)C)c1)C(=O)O` (configuration not stated): -29%, 40% and -80%.
For the compound `CCCCCC(C)(Sc1cc(C(C)(C)C)cc(C(C)(C)C)c1)C(=O)O` (configuration not stated), the Activity is given as -27% in [4], 20% in data set [5] and -73% in [6].
The matching figures for `CCCCCCC(C)(Sc1cc(C(C)(C)C)cc(C(C)(C)C)c1)C(=O)O` (configuration not stated): -38%, 30% and -68%.
Consider `CC(C)(C)c1cc(OCC(=O)O)cc(C(C)(C)C)c1O`, for which the Activity in data set [4] is 13%; in data set [6] it was -50%.
Turning to `CC(Oc1cc(C(C)(C)C)c(O)c(C(C)(C)C)c1)C(=O)O` (configuration not stated), the Activity result in [8] is recorded as “Toxic”.
In the case of `CCC(Oc1cc(C(C)(C)C)c(O)c(C(C)(C)C)c1)C(=O)O` (configuration not stated), the Activity in data set [4] worked out at 6%; in [6] it was 38%.
Take `CCCCC(Oc1cc(C(C)(C)C)c(O)c(C(C)(C)C)c1)C(=O)O` (configuration not stated): the Activity in data set [4] is recorded as -7%; in data set [5] it was 20%; in data set [6], -38%.
On to `CCCCC(Oc1cc(C(C)(C)C)c(O)c(C(C)(C)C)c1)C(=O)OCC` (configuration not stated), for which the Activity is reported as -13% in data set [4], 10% in data set [5] and -28% in data set [6].
On to `CCCCC(C(=O)O)S(=O)(=O)c1cc(C(C)(C)C)c(O)c(C(C)(C)C)c1` (configuration not stated), for which the Activity in [4] is listed as -14%; in data set [2], -44%; in data set [5], 20%; in [6] it was -36%; in [1] it was -17%.
Regarding `CCCCC(C(=O)O)c1cc(C(C)(C)C)c(O)c(C(C)(C)C)c1` (configuration not stated), the Activity in data set [4] is reported as -20%; in data set [6], -24%.
The matching figures for `CCCCC(C(=O)OCC)c1cc(C(C)(C)C)c(O)c(C(C)(C)C)c1` (configuration not stated): -2% and -10%.
For orientation: LD50 means the dose expected to kill half of the subjects tested. For the compound `CCCCC(Sc1cc(C(C)(C)C)c(O)c(C(C)(C)C)c1)C(=O)O` (racemic), the Activity is listed as -32% in data set [4]; -35% in data set [9]; -69% in data set [2]; 20% in [3]; -21% in data set [11]; 10% in data set [5]. The Activity in data set [12] is listed as -61%; in [13] it was -28%; in data set [6] it was -66%; in data set [1], -30%. Besides, the results for the LD50 in data set [10] and in [14] were 5000 mg/kg and 7200 mg/kg, respectively. This compound came in with a deltaRm in data set [7] of 0.96.
In the case of `CCOC(=O)C(C)(C)Oc1ccc(Cl)cc1` [CLOFIBRATE], the Activity is -50% in [2], 20% in [3] and -28% in data set [1].
For the compound `CC(C)(Sc1cc(C(C)(C)C)c(O)c(C(C)(C)C)c1)Sc1cc(C(C)(C)C)c(O)c(C(C)(C)C)c1` [PROBUCOL], the results for the Activity in [2], in data set [3] and in data set [1] were -33%, 0% and 38%, respectively.
